Hits are enriched below; roughly 4% of the tested compounds scored in any of these assays.
bCat nuc transl: alters nuclear translocation of beta-catenin in HeLa cells. actives 0.3% (n = 190,000). immunofluorescence imaging. nuclear translocation activity, % at 5 µM;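 active = nuclear translocation activity above 50% at 5 µM, with a well cell count of 50 or more; inconclusive = wells under 50 cells across six images, flagged as toxic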;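 note: per-cell ratio of nuclear to cytoplasmic median beta-catenin stain intensity; plate controls were DMSO negative control for no effect and GSK-3 inhibitor IX positive control for full effect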
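Test system: human HeLa cells, native beta-catenin. Compound dosing: 5 µM primary single dose, 0.1% DMSO, 0.02–20 µM confirmation series. Incubation: compound exposure 24 h at 37°C. Detection: beta-catenin immunostaining with DAPI counterstain, 20x imaging, 6 fields/well. Read-out basis: Nuclear/cytoplasmic beta-catenin signal ratio, % activation.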
KCC2 mod: KCC2 (human) Cl- transport modulation; AID 1456; actives 2.2% (n = 190,000); KCC2 cells, thallium flux FluoZin-2 fluorescence; B-score of Tl+ flux slope (higher = more flux/activation; lower = inhibition) at 10 µM; Q9H2X9;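 active = thallium flux slope and its plate-corrected score both differing from the plate sample mean at a set confidence after two filtering rounds, in either direction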;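 note: slope of fluorescence scaled to starting intensity during 10 to 20 s after thallium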
Target sequence (Q9H2X9 whole entry, looked up): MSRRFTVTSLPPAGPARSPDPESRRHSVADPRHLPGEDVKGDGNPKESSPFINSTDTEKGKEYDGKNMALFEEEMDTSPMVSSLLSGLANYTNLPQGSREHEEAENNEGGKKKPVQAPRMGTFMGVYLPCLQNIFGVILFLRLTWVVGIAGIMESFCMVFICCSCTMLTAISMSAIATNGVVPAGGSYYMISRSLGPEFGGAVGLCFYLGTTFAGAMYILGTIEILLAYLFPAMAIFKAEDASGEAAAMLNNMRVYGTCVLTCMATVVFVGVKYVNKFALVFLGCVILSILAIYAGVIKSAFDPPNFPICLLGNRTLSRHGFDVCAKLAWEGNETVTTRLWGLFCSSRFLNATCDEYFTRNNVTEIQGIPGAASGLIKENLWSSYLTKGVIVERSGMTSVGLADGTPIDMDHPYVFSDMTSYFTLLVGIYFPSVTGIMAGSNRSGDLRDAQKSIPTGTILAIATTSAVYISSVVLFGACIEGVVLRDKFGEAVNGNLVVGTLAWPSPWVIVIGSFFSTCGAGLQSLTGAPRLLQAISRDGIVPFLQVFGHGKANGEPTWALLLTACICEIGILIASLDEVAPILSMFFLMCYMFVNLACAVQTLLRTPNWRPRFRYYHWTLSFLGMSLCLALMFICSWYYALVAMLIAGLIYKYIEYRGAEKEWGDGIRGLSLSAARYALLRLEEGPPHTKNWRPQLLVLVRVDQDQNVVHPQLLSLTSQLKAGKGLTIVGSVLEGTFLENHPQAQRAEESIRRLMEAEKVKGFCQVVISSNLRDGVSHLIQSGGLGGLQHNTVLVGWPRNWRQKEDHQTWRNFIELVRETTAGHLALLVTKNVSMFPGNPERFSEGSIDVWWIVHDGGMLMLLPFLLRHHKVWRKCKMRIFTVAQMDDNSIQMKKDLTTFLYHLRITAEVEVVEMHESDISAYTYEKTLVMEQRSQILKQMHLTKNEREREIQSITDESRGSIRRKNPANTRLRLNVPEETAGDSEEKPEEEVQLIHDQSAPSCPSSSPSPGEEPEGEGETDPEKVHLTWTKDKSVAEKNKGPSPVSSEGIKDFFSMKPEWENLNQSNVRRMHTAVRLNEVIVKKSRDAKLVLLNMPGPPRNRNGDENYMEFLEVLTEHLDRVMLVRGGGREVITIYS
Pf gametocyte: inhibitors of late stage P. falciparum gametocyte viability | P. falciparum stage V gametocytes, ATP luminescence, 24 h | AID 743093 | actives 0.065% (n = 150,000) | inhibition, % at 10.9 µM;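 active = inhibition above the mean plus 3 SD of compounds within the control limits, set per campaign, cut at about 38% in these data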;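 note: 0% = DMSO wells and 100% = medium only without gametocytes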
MT stabilize HCS: stabilizes microtubules in HeLa cells; HeLa tubulin immunostaining HCS, 24 h; share of cells brighter than vehicle mean+2SD; % tubulin-high responders, % at 10 µM; actives 0.83% (n = 200,000); AID 2205;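 active = plate Z-score above 3 for both tubulin-high and condensed-nucleus cell shares, with cell loss under 80%, at 10 µM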;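 note: anti alpha tubulin signal scored within the nucleus-defined area of each cell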
WT yeast gro inh: growth inhibition of WT yeast, mitochondrial fusion screen; mitochondrial fusion phenotypic screen, WT strain; inhibition, % at 10 µM; actives 2.1% (n = 190,000); in the data active = inhibition above about 58%; tested in S. cerevisiae
KCC2 secondary: KCC2 (human) modulation, secondary assay | shares compounds with KCC2 mod | HEK293-KCC2, thallium flux, FluoZin2 fluorescence; active compounds read high | normalised thallium flux (F/F0 slope) at 10 µM | actives 15% (n = 3,700) | AID 1713;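 active = thallium flux slope above the same plate's solvent-only control mean plus 3 SD; inconclusive = the two replicate wells disagree; inactive = no significant difference from solvent-only control wells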
KCC2 bumet counter: thallium flux persisting under bumetanide in KCC2 cells, counter-screen secondary assay; shares compounds with KCC2 mod; HEK293-KCC2 + bumetanide/ouabain, thallium flux FluoZin2; active compounds read high; normalized thallium flux at 10 µM; actives 49% (n = 3,700);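 active = thallium entry rate above the same plate's blocked-transporter control wells by more than 3 SD; inconclusive = the two repeat wells disagree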;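 note: raw slope of fluorescence over initial fluorescence between 10 and 20 s after thallium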
KCC2 secondary2: KCC2 (human) modulation, second secondary assay | shares compounds with KCC2 mod | HEK293-KCC2, thallium flux FluoZin2 fluorescence; actives lie on both sides; F/F0 rise rate, 10–20 s post-thallium | normalized thallium flux at 10 µM | actives 23% (n = 3,700);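 active = thallium flux slope more than 3 SD above or below the plate's solvent-only control mean, mostly below; inconclusive = the two repeat wells disagreed; inactive = no significant shift from solvent-only controls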;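 note: raw slope with 0.1% DMSO as baseline and bumetanide as block control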
HEK293 Tl flux: counter-screen for KCC2 modulators: effect in parental HEK293 cells. thallium flux FluoZin2, ouabain; baseline-ratio fluorescence slope, 10–20 s after thallium. actives 46% (n = 3,700). AID 1716. shares compounds with KCC2 mod. thallium flux rate (normalised fluorescence) at 10 µM;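 active = thallium flux rate significantly above the same plate's solvent-only control wells, beyond their mean plus 3 SD; inconclusive = the two replicate wells gave conflicting results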
KCC2 retest ouab: KCC2 (human) modulation, ouabain retest; shares compounds with KCC2 mod; AID 1717; actives 48% (n = 3,700); HEK293-KCC2, thallium flux FluoZin2 fluorescence; bidirectional: low = inhibitor, high = activator; raw Tl+ flux slope (below DMSO = inhibition, above = activation) at 10 µM;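 active = thallium flux slope beyond 3 SD from same-plate DMSO control mean in most replicates, usually higher, sometimes lower; inconclusive = repeat tests gave conflicting results; inactive = no significant difference from controls in most replicates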;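 note: slope of initial-normalized fluorescence between seconds 10 and 20 after thallium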
HEK counter2: acts in parental HEK cells, second KCC2 counter-screen | shares compounds with KCC2 mod | HEK293 parental, thallium flux FluoZin-2 fluorescence slope | thallium flux slope at 10 µM | actives 33% (n = 3,700);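 active = thallium flux slope above the same plate's solvent-control mean plus 3 SD in both duplicate wells; inconclusive = duplicate wells that disagreed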;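 note: run without ouabain in cells lacking the KCC2 cotransporter; slope of fluorescence scaled to its starting value between 10 and 20 s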
* hit, by the source's call; i = inactive; ? = inconclusive; nt = no result given.

SMILES	bCat nuc transl	KCC2 mod	Pf gametocyte	MT stabilize HCS	WT yeast gro inh	KCC2 secondary	KCC2 bumet counter	KCC2 secondary2	HEK293 Tl flux	KCC2 retest ouab	HEK counter2
Cc1ccc(C(=O)NCc2n[nH]c(=S)n2-c2ccccc2)cc1[N+](=O)[O-]	nt	-0.471	-4.8	4.6	-11.8	nt	nt	nt	nt	nt	nt
O=C(CN1CCN(c2ccccc2Cl)CC1)NC1CCCc2ccccc21 (stereo not given)	-0.2	-0.986	nt	2.8	32.8	nt	nt	nt	nt	nt	nt
CCOc1ccc(N2C(=O)C3Sc4[nH]c(=O)sc4C(/C=C/c4ccccc4)C3C2=O)cc1 (stereo not given)	-3.5	-5.55*	25.5	3.7	-11.1	0.00674	?	0.0188*	0.00833	0.0146*	0.0113
Cc1ccc(F)cc1NC(=O)c1cnccn1	-1.9	1.13	10.8	2.9	3.7	nt	nt	nt	nt	nt	nt
COc1ccc(Cn2c(SCC#N)nc3ccc(N4CCOCC4)cc3c2=O)cc1	0.9	1.6	6.5	3.0	-3.6	nt	nt	nt	nt	nt	nt
O=S(=O)(Nc1ccc2c(c1)oc1ccccc12)N1CCCC1	-0.4	-0.889	6.0	1.5	-28.1	nt	nt	nt	nt	nt	nt
Cc1onc(-c2c(F)cccc2Cl)c1C(=O)Nc1sc2c(c1C#N)CCC(C(C)(C)C)C2 (stereo not given)	3.1	-0.0373	13.2	2.6	5.2	nt	nt	nt	nt	nt	nt
COc1ccc(OCC(=O)NNC(=O)c2cc3ccccc3o2)cc1	2.8	5.1*	-0.1	4.2	3.3	0.0134*	0.0174*	0.0318	?	?	0.0125
O=c1nc(-c2ccccc2)c2ccccc2[nH]1	nt	-0.46	-0.8	2.5	-7.0	nt	nt	nt	nt	nt	nt
S=C1NC2(CCCCC2)N=C1c1ccccc1	-1.4	4.72*	-5.7	1.4	-7.8	0.00954	0.03*	0.0336	0.0118*	?	0.012*
S=c1[nH]nc(-c2cccnc2)n1/N=C/c1ccc(Br)s1	-1.0	23*	-2.2	3.1	-7.7	0.0109	0.0546*	0.0325	0.0106*	0.0277	0.0115*
CCOC(=O)c1cnc2c(c(C)nn2CC)c1NCCN1CCOCC1	-1.3	-0.63	-10.9	1.6	-3.0	nt	nt	nt	nt	nt	nt
O=C(NC(=S)NCCc1ccc(Cl)cc1)c1ccco1	0.3	nt	nt	3.6	5.4	nt	nt	nt	nt	nt	nt
Cc1onc(-c2c(F)cccc2Cl)c1C(=O)O/N=C(\N)c1ccc([N+](=O)[O-])o1	0.0	-2.11	-2.9	nt	nt	nt	nt	nt	nt	nt	nt
O=C(NC(=S)Nc1c(Cl)ccc2nsnc12)c1ccco1	-1.1	19.1*	-5.5	1.6	0.3	0.0212*	0.0674*	0.0365	0.0249*	0.0447*	0.0149*
CSCCC(=O)N1CCCC(CNC(=O)c2ccc(-c3ccccc3)cc2)C1 (stereo not given)	1.0	-5.83*	nt	1.8	2.7	0.00605	0.00494	0.0214*	0.00745	0.0134*	0.0102
CC(=O)C1=C(C)Nc2ncnn2C1c1cccc(OCc2ccccc2)c1 (stereo not given)	-2.2	-3.44*	nt	4.2	10.7	0.00789	0.006	0.0323	0.00672	0.0181*	0.0101
COc1cc(C(=O)OC(C)CN2C(C)CCCC2C)cc(OC)c1OC (stereo not given)	nt	nt	4.4	nt	nt	nt	nt	nt	nt	nt	nt
CCOc1ccccc1NC(=S)N(CCCN1CCOCC1)Cc1cn(C)c2ccccc12	1.6	-4.67*	nt	2.7	8.2	0.00733	0.00474	0.0294	?	0.0186	0.0107
CCOc1ccc(-c2nc(C#N)c(NCc3ccc4c(c3)OCO4)o2)cc1	1.1	-0.296	nt	1.7	8.8	nt	nt	nt	nt	nt	nt
O=C(Nc1cccnc1)c1ccc(COc2ccccc2Br)o1	nt	-4.98*	12.6	25.6*	36.7	0.00613	0.00466	0.0223*	0.00721	?	0.0111
CC(NC(=O)Nc1ccc([N+](=O)[O-])cc1)C(c1cccs1)N1CCCC1 (stereo not given)	5.6	-1.71	1.6	2.0	-15.6	nt	nt	nt	nt	nt	nt
O=C(CC(=O)NC1CCCCC1)N/N=C/c1ccc(Cl)cc1	0.7	0.00294	nt	3.2	0.2	nt	nt	nt	nt	nt	nt
O=C(Cc1ccccc1)Nc1cccc(-c2nnc(-c3ccco3)o2)c1	nt	-1.86	16.9	5.2	9.1	0.00522	0.00449	0.0301	0.00676	?	0.0104
COc1ccc(CCNc2cc(-c3ccccc3)nc3ncnn23)cc1	1.3	4.74*	nt	1.7	-13.5	0.00712	0.00426	0.0273	0.0068	0.0169	?
SMILES	bCat nuc transl	KCC2 mod	Pf gametocyte	MT stabilize HCS	WT yeast gro inh	KCC2 secondary	KCC2 bumet counter	KCC2 secondary2	HEK293 Tl flux	KCC2 retest ouab	HEK counter2
COc1ccc(Nc2oc(-c3ccc(OC)cc3)nc2C#N)cc1	0.5	1.95	12.3	nt	nt	nt	nt	nt	nt	nt	nt
CCOc1ccc(CC(=N)C2=C(O)CC(C)(C)CC2=O)cc1OCC	0.2	-4.29*	-5.9	2.8	-5.9	0.00753	0.00526	0.0306	0.00636	0.0204	?
COc1ccc(OCCN2C(=O)NC(C)(c3ccc(C)cc3)C2=O)cc1 (stereo not given)	-1.5	4.04*	nt	3.5	7.6	0.00805	0.00537	0.0339	0.00419	0.0189	0.0111
CC(CCc1ccccc1)NC(=S)NC(=O)c1ccco1 (stereo not given)	1.2	103*	nt	2.1	5.1	0.0352*	0.0904*	0.0701*	0.0701*	0.0758*	0.0683*
COc1cc(C)ccc1OCCOCCOc1c(C)cc(C)cc1Br	-4.3	-0.0452	-5.5	1.4	1.5	nt	nt	nt	nt	nt	nt
O=C(Nc1ccc2c(c1)Cc1ccccc1-2)c1ccco1	-3.5	nt	nt	3.6	-10.5	?	0.0497*	0.0324	0.0229*	0.0282	0.0135*
C=C(C)CNC(=S)NN=C1c2ccccc2-c2ccccc21	-2.1	27.6*	nt	4.3	69.9*	0.00677	0.0754*	0.0461*	0.0261*	0.055*	0.027*
CCOC(=O)C(C)Oc1c(C(=O)OC)sc2ncccc12 (stereo not given)	-4.3	-0.629	19.0	1.2	-2.4	nt	nt	nt	nt	nt	nt
CC(C)(C)C(=O)/C=c1\[nH]c(=O)/c(=C\c2ccc(C#N)cc2)s1	4.7	30.2*	6.0	2.7	4.3	0.0186*	0.05*	0.0372	?	0.0477*	?
O=C1/C(=C/c2cccs2)SC(=S)N1NS(=O)(=O)c1ccccc1	1.0	8.83*	-11.7	nt	nt	0.0144*	0.0293*	0.0356	0.0159*	0.0257	0.0138*
COC(=O)c1sc(-c2ccc(Cl)cc2)cc1NC(=O)/C=C/C(=O)O	-1.2	-4.14*	-1.7	nt	nt	0.00955	0.00797*	0.0297	0.00752	0.014*	0.0119
C=CCNc1oc(COc2ccc(C)cc2)nc1C#N	-0.2	nt	nt	3.7	9.0	0.008	0.00531	0.0321	0.00744	?	0.0107
COc1cc(C2NC(=S)NC3=C2CCc2ccccc23)cc(OC)c1OC (stereo not given)	-0.5	0.519	-1.2	3.0	-3.7	nt	nt	nt	nt	nt	nt
